Reference: ChEMBL document CHEMBL1143714, “Nocardichelins A and B, siderophores from Nocardia strain acta 3026” (2007)
Active and inactive are the calls of the source. No cut-off for these calls is given here.

Tests used:
[1] = Growth inhibition of human MCF cells after 48 hrs; type: functional
Procedure, shortened: (§1)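 Run per NCI guidelines. Cells grown in RPMI 1640 with 10% fetal calf serum, 5% CO2, humidified. Compounds added after 24 h as DMSO solutions at 0.1-10 µg/mL, 0.1% final DMSO, then 48 h further culture. Cell count by sulforhodamine B protein staining. GI50 (50% growth inhibition) and TGI derived.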

Saccharomyces cerevisiae = assay: Growth inhibition against yeast after 48 hrs by agar plate diffusion assay; type: functional, organism-based
Procedure, shortened: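 10 µL sample aliquots applied to 6 mm filter disks placed on inoculated test plates; fungal plates incubated 48 h at temperature optimal for the test organism; activity read from growth inhibition on agar.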

HepG2 = assay: Growth inhibition of human HepG2 cells after 48 hrs; type: functional; settings: HepG2, 48 h; procedure, shortened: as §1
AGS = assay: Growth inhibition of human AGS cells after 48 hrs; type: functional; procedure, shortened: as §1

Compound: CCCCCCCCCCC/C=C\C(=O)N(O)CCCCCNC(=O)CCC(=O)N(O)CCCCCNC(=O)[C@@H]1COC(c2ccccc2O)=N1 [NOCARDICHELIN B]
- GI50 [1]: 1130 nM
- TGI [1]: 3490 nM
- Activity (Saccharomyces cerevisiae): inactive
- GI50 (HepG2): 69.9 nM
- TGI (HepG2): 335 nM
- GI50 (AGS): 44.7 nM
- TGI (AGS): 1500 nM

Compound: CCCCCCCCCCCCC/C=C\C(=O)N(O)CCCCCNC(=O)CCC(=O)N(O)CCCCCNC(=O)[C@@H]1COC(c2ccccc2O)=N1 [NOCARDICHELIN A]
- GI50 [1]: 202 nM
- TGI [1]: 538 nM
- Activity (Saccharomyces cerevisiae): inactive
- GI50 (HepG2): 282 nM
- TGI (HepG2): 471 nM
- GI50 (AGS): 28.2 nM
- TGI (AGS): 202 nM
